Reference: ChEMBL document CHEMBL4819149, “A facile reaction to access novel structural sulfonyl-hybridized imidazolyl ethanols as potential DNA-targeting antibacterial agents” (Bioorg Med Chem Lett, 2021)
≈ marks a conversion by molar mass, not a printed value. Calls of active or inactive are those of the source. No cut-off for these calls is given here.

Legend:
Staphylococcus aureus [1] = assay: Antibacterial activity against methicillin-resistant Staphylococcus aureus assessed as bacterial growth inhibition by broth microdilution method; assay type: functional
Procedure, shortened: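 MIC read by micro broth dilution; values given in μg/mL.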

Enterococcus faecalis [2] = assay: Antibacterial activity against Enterococcus faecalis assessed as bacterial growth inhibition by broth microdilution method; assay type: functional
Procedure, shortened: (§1)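 MIC values reported in µg/mL, determined by broth microdilution in microdilution plates.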

Staphylococcus aureus [3] = assay: Antibacterial activity against Staphylococcus aureus assessed as bacterial growth inhibition by broth microdilution method; assay type: functional; procedure, shortened: as §1
Staphylococcus aureus [4] = assay: Antibacterial activity against Staphylococcus aureus ATCC 25923 assessed as bacterial growth inhibition by broth microdilution method; assay type: functional; procedure, shortened: as §1
Staphylococcus aureus [5] = assay: Antibacterial activity against Staphylococcus aureus ATCC 29213 assessed as bacterial growth inhibition by broth microdilution method; assay type: functional; procedure, shortened: as §1
Klebsiella pneumoniae = assay: Antibacterial activity against Klebsiella pneumonia assessed as bacterial growth inhibition by broth microdilution method; assay type: functional; procedure, shortened: as §1
Pseudomonas aeruginosa [6] = assay: Antibacterial activity against Pseudomonas aeruginosa ATCC 27853 assessed as bacterial growth inhibition by broth microdilution method; assay type: functional; procedure, shortened: as §1
Pseudomonas aeruginosa [7] = assay: Antibacterial activity against Pseudomonas aeruginosa assessed as bacterial growth inhibition by broth microdilution method; assay type: functional; procedure, shortened: as §1
Acinetobacter baumannii = assay: Antibacterial activity against Acinetobacter baumannii assessed as bacterial growth inhibition by broth microdilution method; assay type: functional; procedure, shortened: as §1
Escherichia coli [8] = assay: Antibacterial activity against Escherichia coli assessed as bacterial growth inhibition by broth microdilution method; assay type: functional; procedure, shortened: as §1
Escherichia coli [9] = assay: Antibacterial activity against Escherichia coli ATCC 25922 assessed as bacterial growth inhibition by broth microdilution method; assay type: functional; procedure, shortened: as §1
Staphylococcus aureus [10] = assay: Antibacterial activity against methicillin-resistant Staphylococcus aureus measured after 13 passages by broth microdilution method; assay type: functional, organism-based
DNA [11] = assay: Binding affinity to DNA (unknown origin) assessed as hypochromic shift by UV-vis spectrophotometric analysis; assay type: nucleic-acid assay
Procedure, shortened: (§2)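 DNA UV-vis absorption spectra were recorded with increasing test compound concentration, following the 260 nm peak intensity and position. Hypochromism was judged by comparing the summed absorbance of free DNA and free compound with the measured absorbance of the compound-DNA complex.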

Calf thymus DNA = assay: Binding affinity to calf thymus DNA assessed as DNA intercalation by competitive neutral red dye displacement based UV-Vis absorbance analysis; details: Bos taurus
Procedure, shortened: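 Neutral red (NR) competition: absorbance around 530 nm was followed with test compound and increasing calf thymus DNA, compared against free NR titrated with increasing calf thymus DNA.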

DNA [12] = assay: Binding affinity to methicillin-resistant Staphylococcus aureus DNA assessed as DNA intercalation by competitive neutral red dye displacement based UV-Vis absorbance analysis; assay type: nucleic-acid assay
[13] = Cytotoxicity against human […] assessed as reduction in cell viability at 100 ug/ml by MTT assay; assay type: cell-based; details: dose 100 µg/ml
Procedure, shortened: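 Endothelial […] were exposed to a range of compound concentrations up to 100 µg/mL, and viability was read by MTT assay.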

Staphylococcus aureus [14] = assay: Potency index, ratio of sulfathiazole MIC to test compound MIC for methicillin-resistant Staphylococcus aureus assessed as bacterial growth inhibition by broth microdilution method; assay type: functional
Staphylococcus aureus [15] = assay: Potency index, ratio of norfloxacin MIC to test compound MIC for methicillin-resistant Staphylococcus aureus assessed as bacterial growth inhibition by broth microdilution method; assay type: functional
Enterococcus faecalis [16] = assay: Potency index, ratio of sulfathiazole MIC to test compound MIC for Enterococcus faecalis assessed as bacterial growth inhibition by broth microdilution method; assay type: functional
DNA [17] = assay: Binding affinity to DNA (unknown origin) assessed as increase in maximum absorption peak of DNA at 260 nm by UV-vis spectrophotometric analysis; assay type: nucleic-acid assay; procedure, shortened: as §2
DNA [18] = assay: Binding affinity to DNA (unknown origin) assessed as red shift in absorption maxima by UV-vis spectrophotometric analysis; assay type: nucleic-acid assay; procedure, shortened: as §2

Structure (SMILES)	MIC (Staphylococcus aureus [1]) [mg/L]	MIC (Enterococcus faecalis [2]) [mg/L]	MIC (Staphylococcus aureus [3]) [mg/L]	MIC (Staphylococcus aureus [4]) [mg/L]	MIC (Staphylococcus aureus [5]) [mg/L]	MIC (Klebsiella pneumoniae) [mg/L]	MIC (Pseudomonas aeruginosa [6]) [mg/L]	MIC (Pseudomonas aeruginosa [7]) [mg/L]	MIC (Acinetobacter baumannii) [mg/L]	MIC (Escherichia coli [8]) [mg/L]	MIC (Escherichia coli [9]) [mg/L]	also measured
CC(=O)Nc1ccc(S(=O)(=O)CC(CO)n2ccnc2)cc1 (centres undefined)	32 (≈ 99 µM)	32 (≈ 99 µM)	64 (≈ 198 µM)	64 (≈ 198 µM)	32 (≈ 99 µM)	128 (≈ 396 µM)	64 (≈ 198 µM)	128 (≈ 396 µM)	64 (≈ 198 µM)	64 (≈ 198 µM)	64 (≈ 198 µM)	
Cc1cn(C(CO)CS(=O)(=O)c2ccc(N)cc2)cn1 (centres undefined)	8 (≈ 27.1 µM)	16 (≈ 54.2 µM)	64 (≈ 217 µM)	32 (≈ 108 µM)	64 (≈ 217 µM)	32 (≈ 108 µM)	32 (≈ 108 µM)	128 (≈ 433 µM)	16 (≈ 54.2 µM)	64 (≈ 217 µM)	64 (≈ 217 µM)	
CCn1cc(C(=O)O)c(=O)c2cc(F)c(N3CCNCC3)cc21 [NORFLOXACIN]	8 (≈ 25.1 µM)	256 (≈ 802 µM)	8 (≈ 25.1 µM)	1 (≈ 3.13 µM)	1 (≈ 3.13 µM)	256 (≈ 802 µM)	16 (≈ 50.1 µM)	256 (≈ 802 µM)	8 (≈ 25.1 µM)	512 (≈ 1600 µM)	512 (≈ 1600 µM)	Activity (Staphylococcus aureus [10]): inactive
CCc1nc(C)cn1C(CO)CS(=O)(=O)c1ccc(N)cc1 (centres undefined)	16 (≈ 49.5 µM)	16 (≈ 49.5 µM)	64 (≈ 198 µM)	64 (≈ 198 µM)	128 (≈ 396 µM)	128 (≈ 396 µM)	32 (≈ 98.9 µM)	128 (≈ 396 µM)	64 (≈ 198 µM)	64 (≈ 198 µM)	32 (≈ 98.9 µM)	
CCCc1nccn1C(CO)CS(=O)(=O)c1ccc(N)cc1 (centres undefined)	8 (≈ 24.7 µM)	32 (≈ 98.9 µM)	128 (≈ 396 µM)	64 (≈ 198 µM)	128 (≈ 396 µM)	128 (≈ 396 µM)	32 (≈ 98.9 µM)	256 (≈ 792 µM)	32 (≈ 98.9 µM)	64 (≈ 198 µM)	64 (≈ 198 µM)	
CC(=O)Nc1ccc(S(=O)(=O)CC(CO)n2ccnc2C(C)C)cc1 (centres undefined)	16 (≈ 43.8 µM)	32 (≈ 87.6 µM)	128 (≈ 350 µM)	64 (≈ 175 µM)	16 (≈ 43.8 µM)	64 (≈ 175 µM)	64 (≈ 175 µM)	256 (≈ 700 µM)	32 (≈ 87.6 µM)	64 (≈ 175 µM)	64 (≈ 175 µM)	
CCc1nc(C)cn1C(CO)CS(=O)(=O)c1ccc(NC(C)=O)cc1 (centres undefined)	4 (≈ 10.9 µM)	16 (≈ 43.8 µM)	64 (≈ 175 µM)	128 (≈ 350 µM)	32 (≈ 87.6 µM)	128 (≈ 350 µM)	32 (≈ 87.6 µM)	128 (≈ 350 µM)	64 (≈ 175 µM)	64 (≈ 175 µM)	32 (≈ 87.6 µM)	Activity (DNA [11]): Active; Activity (Calf thymus DNA): inactive; Activity (DNA [12]): Active; Activity [13]: Non-Toxic; Activity (Staphylococcus aureus [10]): Active; Ratio (Staphylococcus aureus [14]): 16; Ratio (Staphylococcus aureus [15]): 2; Ratio (Enterococcus faecalis [16]): 32; Activity (DNA [17]): Active; Activity (DNA [18]): Active
CCc1nc(I)cn1C(CO)CS(=O)(=O)c1ccc(NC(C)=O)cc1 (centres undefined)	128 (≈ 268 µM)	64 (≈ 134 µM)	64 (≈ 134 µM)	64 (≈ 134 µM)	64 (≈ 134 µM)	64 (≈ 134 µM)	32 (≈ 67 µM)	256 (≈ 536 µM)	64 (≈ 134 µM)	64 (≈ 134 µM)	32 (≈ 67 µM)	
CC(=O)Nc1ccc(S(=O)(=O)CC(CO)n2cnc(C)c2)cc1 (centres undefined)	16 (≈ 47.4 µM)	64 (≈ 190 µM)	128 (≈ 379 µM)	64 (≈ 190 µM)	32 (≈ 94.8 µM)	32 (≈ 94.8 µM)	32 (≈ 94.8 µM)	128 (≈ 379 µM)	64 (≈ 190 µM)	64 (≈ 190 µM)	64 (≈ 190 µM)	
Nc1ccc(S(=O)(=O)Nc2nccs2)cc1 [SULFATHIAZOLE]	64 (≈ 251 µM)	512 (≈ 2010 µM)	512 (≈ 2010 µM)	512 (≈ 2010 µM)	512 (≈ 2010 µM)	128 (≈ 501 µM)	512 (≈ 2010 µM)	128 (≈ 501 µM)	64 (≈ 251 µM)	256 (≈ 1000 µM)	128 (≈ 501 µM)	Activity (Staphylococcus aureus [10]): inactive
CC(=O)Nc1ccc(S(=O)(=O)CC(CO)n2cnc(I)c2)cc1 (centres undefined)	32 (≈ 71.2 µM)	64 (≈ 142 µM)	64 (≈ 142 µM)	64 (≈ 142 µM)	64 (≈ 142 µM)	64 (≈ 142 µM)	32 (≈ 71.2 µM)	32 (≈ 71.2 µM)	32 (≈ 71.2 µM)	128 (≈ 285 µM)	32 (≈ 71.2 µM)	
CC(=O)Nc1ccc(S(=O)(=O)CC(CO)n2ccnc2C)cc1 (centres undefined)	8 (≈ 23.7 µM)	64 (≈ 190 µM)	64 (≈ 190 µM)	64 (≈ 190 µM)	32 (≈ 94.8 µM)	128 (≈ 379 µM)	64 (≈ 190 µM)	128 (≈ 379 µM)	16 (≈ 47.4 µM)	64 (≈ 190 µM)	32 (≈ 94.8 µM)	
